Experimental data published in ChEMBL document CHEMBL1122812, “Novel amino-substituted 3-quinolinecarboxylic acid antibacterial agents: synthesis and structure-activity relationships” (1984).
Values after ≈ are worked out from the molar mass of the structure shown.

How the values were obtained:
Type in all cases: functional
[1] = Antibacterial activity in mice after intraperitoneal administration with 0.5 mL of Escherichia coli Vogel inoculum; settings: sc
Method in brief: (§1)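 Female ICR mice (18-20 g) infected intraperitoneally with 0.5 mL of E. coli Vogel (grown in brain heart infusion broth, suspended in saline) at 1.9×10^7 cells/mL. Compound as free acid dissolved in dilute NaOH and diluted with water, given once (0.5 mL) sc or po at 0.5 h postinfection. Groups of 10 mice at four or five dose levels, with nonmedicated controls. Deaths recorded daily for 7 days; PD50 by probit analysis.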

Escherichia coli = assay: In vitro minimum inhibitory concentration against growth of Escherichia coli Vogel
Method in brief: (§2)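 Tube serial dilution. Cultures grown overnight at 37 °C in tryptose phosphate broth or brain heart infusion broth. Compound stock of 1000 μg/mL (as free acid) made in minimal 0.5 N NaOH, then diluted in distilled water. Dilutions were mixed 1:1 with culture to a final 1×10^5 cells/mL and incubated 18–20 h at 37 °C. MIC = lowest concentration with no visible growth.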

Staphylococcus aureus = assay: In vitro minimum inhibitory concentration against growth of Staphylococcus aureus Smith
Method in brief: (§3)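 Tube serial dilution. Stocks at 1000 μg/mL (free acid) were made in minimal 0.5 N NaOH and diluted in distilled water. Cultures were grown overnight at 37 °C in tryptose phosphate or brain heart infusion broth. Final inoculum was 1×10^5 cells/mL, incubated 18–20 h at 37 °C. MIC was the lowest concentration preventing visible growth.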

Pseudomonas aeruginosa = assay: In vitro minimum inhibitory concentration against growth of Pseudomonas aeruginosa MGH-2; method in brief: as §2
Mus musculus = assay: Compound was evaluated for antibacterial activity in mice after peroral administration with 0.5 mL of Escherichia coli Vogel inoculum; settings: po, read-out: PD50; method in brief: as §1
Klebsiella pneumoniae = assay: In vitro minimum inhibitory concentration against growth of Klebsiella pneumoniae strain 39645; method in brief: as §3

Structure (SMILES)	PD50 [1] [mg/kg]	MIC (Escherichia coli) [µg/mL]	MIC (Staphylococcus aureus) [µg/mL]	MIC (Pseudomonas aeruginosa) [µg/mL]	ED50 (Mus musculus) [mg/kg]	MIC (Klebsiella pneumoniae) [µg/mL]
CN1CCN(c2cc3c(cc2F)c(=O)c(C(=O)O)cn3N)CC1	2.9	1.95 (≈ 6.09 µM)	–	–	–	–
CCNn1cc(C(=O)O)c(=O)c2cc(F)c(N3CCN(C)CC3)cc21	–	0.5 (≈ 1.44 µM)	–	–	–	–
CNn1cc(C(=O)O)c(=O)c2cc(F)c(N3CCN(C(C)C)CC3)cc21	1.5	0.5 (≈ 1.38 µM)	–	–	–	–
CNn1cc(C(=O)O)c(=O)c2cc(F)c(N3CCC(O)C3)cc21 (configuration not stated)	–	1 (≈ 3.11 µM)	–	–	–	–
CNn1cc(C(=O)O)c(=O)c2cc(F)c(N3CCSCC3)cc21	–	0.5 (≈ 1.48 µM)	–	–	–	–
C=CCNn1cc(C(=O)O)c(=O)c2cc(F)c(N3CCN(C)CC3)cc21	19	1 (≈ 2.77 µM)	–	–	–	–
CNn1cc(C(=O)O)c(=O)c2cc(F)c(N3CCCC3)cc21	–	1 (≈ 3.28 µM)	–	–	–	–
CCOC(=O)c1cn(NC)c2cc(N3CCN(C)CC3)c(F)cc2c1=O.CS(=O)(=O)O	–	62.5	–	–	–	–
CCCNn1cc(C(=O)O)c(=O)c2cc(F)c(N3CCN(C)CC3)cc21	33	1.95 (≈ 5.38 µM)	–	–	–	–
CN1CCN(c2cc3c(cc2F)c(=O)c(C(=O)O)cn3N(C)C)CC1	1.6	0.5 (≈ 1.44 µM)	–	–	–	–
CNn1cc(C(=O)O)c(=O)c2cc(F)c(N3CCOCC3)cc21	16.6	0.5 (≈ 1.56 µM)	–	–	–	–
CNn1cc(C(=O)O)c(=O)c2cc(F)c(N3CCC(O)CC3)cc21	–	1.95 (≈ 5.82 µM)	–	–	–	–
CNn1cc(C(=O)O)c(=O)c2cc(F)c(N3CCCC(O)C3)cc21 (configuration not stated)	41	–	–	–	–	–
CNn1cc(C(=O)O)c(=O)c2cc(F)c(N3CCN(C(C)=O)CC3)cc21	109	15.6 (≈ 43.1 µM)	–	–	–	–
CNn1cc(C(=O)O)c(=O)c2cc(F)c(N3CC[N+](C)([O-])CC3)cc21	9.4	15.6 (≈ 44.5 µM)	–	–	–	–
CCN1CCN(c2cc3c(cc2F)c(=O)c(C(=O)O)cn3NC)CC1	–	0.5 (≈ 1.44 µM)	–	–	–	–
CCCN1CCN(c2cc3c(cc2F)c(=O)c(C(=O)O)cn3NC)CC1	14.2	0.25 (≈ 0.69 µM)	–	–	–	–
CNn1cc(C(=O)O)c(=O)c2cc(F)c(N3CCNCC3)cc21	0.3	1 (≈ 3.12 µM)	1.95 (≈ 6.09 µM)	1 (≈ 3.12 µM)	6.4	1 (≈ 3.12 µM)
CNn1cc(C(=O)O)c(=O)c2cc(F)c(N3CCCNCC3)cc21.Cl	2.8	–	–	–	–	–
CNn1cc(C(=O)O)c(=O)c2cc(F)c(N3CCCN(C)CC3)cc21.Cl	5.5	1.95	–	–	–	–
CNn1cc(C(=O)O)c(=O)c2cc(F)c(N3CCN(C)CC3)cc21 [AMIFLOXACIN]	–	0.25 (≈ 0.748 µM)	1 (≈ 2.99 µM)	1 (≈ 2.99 µM)	1	0.25 (≈ 0.748 µM)
CCn1cc(C(=O)O)c(=O)c2cc(F)c(N3CCNCC3)cc21 [NORFLOXACIN]	0.3	0.5 (≈ 1.57 µM)	1.95 (≈ 6.11 µM)	1 (≈ 3.13 µM)	5.9	0.5 (≈ 1.57 µM)
CCn1cc(C(=O)O)c(=O)c2cc(F)c(N3CCN(C)CC3)cc21 [PEFLOXACIN]	0.5	0.25 (≈ 0.75 µM)	1 (≈ 3 µM)	1 (≈ 3 µM)	1.1	0.5 (≈ 1.5 µM)
